Test results reported in ChEMBL document CHEMBL1641427, “Arylsulfanyl pyrazolones block mutant SOD1-G93A aggregation. Potential application for the treatment of amyotrophic lateral sclerosis” (Bioorg Med Chem, 2011).
Converted amounts (≈) assume the structure as drawn.

Experiments:
[1] = Inhibition of SOD1 G93A mutant aggregation in rat PC12 cells by cytotoxicity protection assay; format: cell-based; details: PC-12
[2] = Intrinsic clearance in mouse microsome by LC-MS/MS analysis in presence of NADPH; format: ADME; details: mouse microsomes
[3] = Intrinsic clearance in mouse microsome by LC-MS/MS analysis; format: ADME; details: mouse microsomes
[4] = Half life in mouse microsome by LC-MS/MS analysis; format: ADME, microsomes; details: for t1/2: microsomes
[5] = (§1) Permeability from apical to basolateral side of human Caco2 cells after 2 hrs; format: ADME, cell-based, Caco-2; details: Caco-2
Method in brief: (§2)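 Caco-2 cells were seeded on collagen-coated inserts and differentiated for 3 weeks, fed every 2 days. The donor side received 50 μM compound in HBSS with 10 mM HEPES and 1.98 g/L glucose, apical at pH 6.5 and basolateral at pH 7.4, for 2 h. Apical 100 μM Lucifer yellow checked monolayer integrity (<1%/2 h). Papp = dQ/dt/(C0·A), and the ratio is Papp(B→A)/Papp(A→B).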

[6] = (§3) Permeability from basolateral to apical side of human Caco2 cells after 2 hrs; format: ADME, cell-based, Caco-2; details: Caco-2; method in brief: as §2
Caco-2 [7] = assay: (§4) Ratio of permeability from basolateral to apical side to apical to basolateral side in human Caco2 cells; format: ADME, cell-based; method in brief: as §2
[8] = Drug level in Tg6799 mouse brain measured per gram of tissue at 1 mg/kg, ip after 10 mins by LC-MS/MS analysis; format: ADME, organism-based; set-up: dose 1 mg/kg, route intraperitoneal; details: read-out: Drug uptake
Method in brief: (§5)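 Female Tg6799 mice (B6/SJL background), n=3, given 1 mg/kg i.p. in 60% PBS/40% DMSO (100 μL per 10 g) and killed at 10 min. Plasma collected by centrifugation. Brain PBS-perfused via left ventricle, excised, weighed and homogenized in acetonitrile with internal standard. Analyte measured by LC-MS/MS as ratio to internal standard; plasma in μg/mL, brain in μg/g. Brain/plasma ratio computed after μM conversion assuming brain density 1 g/mL. Mean ± SD.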

[9] = Drug level in Tg6799 mouse plasma at 1 mg/kg, ip after 10 mins by LC-MS/MS analysis; format: ADME, organism-based; set-up: dose 1 mg/kg, route intraperitoneal; details: read-out: Drug uptake; method in brief: as §5
[10] = Ratio of drug level in brain to plasma in Tg6799 mouse at 1 mg/kg, ip after 10 mins by LC-MS/MS analysis; format: ADME, organism-based; set-up: dose 1 mg/kg, route intraperitoneal; method in brief: as §5
[11] = Ratio of AUC of compound to 4-ethylidene-1H-pyrazol-5(4H)-ones in pig brain at 0.50 ug/ml brain extract concentration; format: ADME, tissue-based, Sus scrofa; details: in vivo
Method in brief: (§6)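 Brain standards: analyte added to pig brain pieces (300–500 mg) with acetonitrile and internal standard at final 0.05, 0.10, 0.5 and 1.0 μg/mL (1 mL total). Homogenized, then 20 μL aliquot run by LC-MS/MS. Analyte/internal standard response taken. Triplicate.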

[12] = Ratio of AUC of compound to 4-ethylidene-1H-pyrazol-5(4H)-ones in pig brain at 1 ug/ml brain extract concentration; format: ADME, tissue-based, Sus scrofa; details: in vivo; method in brief: as §6
Mus musculus [13] = assay: Plasma area ratio in Tg6799 mouse at 1 mg/kg, ip after 10 mins by LC-MS/MS analysis; format: ADME, organism-based; set-up: dose 1 mg/kg, route intraperitoneal; details: in vivo; method in brief: as §5
Mus musculus [14] = assay: Brain area ratio in Tg6799 mouse at 1 mg/kg, ip after 10 mins by LC-MS/MS analysis; format: ADME, organism-based; set-up: dose 1 mg/kg, route intraperitoneal; details: in vivo; method in brief: as §5
Brain = assay: Effect of compound on Tg6799 mouse brain weight at 1 mg/kg, ip after 10 mins; format: ADME, organism-based; set-up: dose 1 mg/kg, route intraperitoneal; details: in vivo
[15] = Ratio of AUC of compound to 4-ethylidene-1H-pyrazol-5(4H)-ones in pig brain at 0.10 ug/ml brain extract concentration; format: ADME, tissue-based, Sus scrofa; details: in vivo; method in brief: as §6
[16] = Ratio of AUC of compound to 4-ethylidene-1H-pyrazol-5(4H)-ones in pig brain at 0.05 ug/ml brain extract concentration; format: ADME, tissue-based, Sus scrofa; details: in vivo; method in brief: as §6
Plasma (Homo sapiens) [17] = assay: Ratio of AUC of compound to 4-ethylidene-1H-pyrazol-5(4H)-ones in human serum at 0.50 ug/ml plasma concentration
Plasma (Homo sapiens) [18] = assay: Ratio of AUC of compound to 4-ethylidene-1H-pyrazol-5(4H)-ones in human serum at 0.05 ug/ml plasma concentration
Plasma (Homo sapiens) [19] = assay: Ratio of AUC of compound to 4-ethylidene-1H-pyrazol-5(4H)-ones in human serum at 0.10 ug/ml plasma concentration
Plasma (Homo sapiens) [20] = assay: Ratio of AUC of compound to 4-ethylidene-1H-pyrazol-5(4H)-ones in human serum at 0.01 ug/ml plasma concentration
[21] = Aqueous solubility of the compound; format: physicochemical; details: buffer
Method in brief: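 DMSO stock 3-fold serially diluted at 100× final, then diluted into PBS to 1% DMSO final. Incubated 1 h at room temperature, inspected visually for precipitate and read at 450 nm. Solubility limit is the highest concentration neither cloudy nor above background absorbance (visual only for coloured compounds).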

Caco-2 [22] = assay: as §1; format: ADME, cell-based; details: caco-2, 2 h; method in brief: as §2
Caco-2 [23] = assay: as §3; format: ADME, cell-based; details: caco-2, 2 h; method in brief: as §2
[24] = as §4; format: ADME, cell-based; details: Caco-2; method in brief: as §2
Plasma = assay: Half life of the compound in mouse plasma at 5 uM; format: ADME, cell-free
Method in brief: (§7)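 Samples taken at 15 s and at 10, 20, 40 and 60 min, precipitated with acetonitrile containing haloperidol internal standard, then LC-MS/MS. Plasma/PBS response ratio fitted to a first-order exponential (1/Y weighting); T1/2 = ln2/k. PBS half-life from its own exponential fit.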

[25] = Stability of the compound in PBS assessed as compound remaining after 60 mins; format: physicochemical; details: read-out: Stability; method in brief: as §7
[26] = Half life in human microsome by LC-MS/MS analysis; format: ADME; details: microsomes

## O=c1cc(CSc2ccc(F)cc2)[nH][nH]1
[1]
  EC50: 3.44 µM

## O=c1cc(CSc2ccc(Cl)cc2Cl)[nH][nH]1
[1]
  EC50: 1.15 µM

## Cc1cc(SCC2=NNC(=O)/C2=C\N(C)C)c(Cl)cc1Cl
[2]
  CLint scaled: 924 mL/min/kg
[1]
  EC50: 0.9 µM
[3]
  CLint scaled: 135 mL/min/kg
[4]; mouse microsomes
  half-life: 4 min

## O=c1cc(CSc2ccccn2)[nH][nH]1
[1]
  EC50: 46 µM

## O=C1/C(=C\c2ccc(-c3cccc(C(F)(F)F)c3)o2)C(CSc2ccccc2)=NN1c1ccccc1
[1]
  EC50: 35 µM

## CC(C)(C)c1ccc(SCc2cc(=O)[nH][nH]2)cc1
[1]
  EC50: 2.31 µM

## Cc1cc(C)nc(-n2[nH]c(CSc3nnc(C)s3)cc2=O)n1
[1]
  EC50: 6.7 µM

## O=c1cc(CSc2ccccc2Cl)[nH][nH]1
[1]
  EC50: 3.05 µM

## Cc1cc(SCC2=NNC(=O)/C2=C\N(C)C)c(C)cc1Cl
[1]
  EC50: 5.3 µM

## CC(=O)CC(c1ccccc1)c1c(O)c2ccccc2oc1=O (centres undefined) [WARFARIN]
[3]
  CLint scaled: 6 mL/min/kg

## O=c1cc(CSc2cc(Cl)cc(Cl)c2)[nH][nH]1
[1]
  EC50: 0.17 µM

## COc1ccc(SCc2cc(=O)[nH][nH]2)cc1
[1]
  EC50: 1.81 µM

## Cc1ccc(SCc2cc(=O)[nH][nH]2)cc1
[1]
  EC50: 2 µM

## O=c1cc(CSc2ccc(Br)cc2)[nH][nH]1
[1]
  EC50: 1.8 µM

## CNC(=C[N+](=O)[O-])NCCSCc1ccc(CN(C)C)o1 [RANITIDINE]
[5]
  Papp A→B at 2 h: 0.6 ×10⁻⁶ cm/s
[6]
  Papp B→A at 2 h: 0.6 ×10⁻⁶ cm/s
Caco-2 [7]
  Ratio: 1

## Cn1[nH]c(CSc2ccc(Cl)cc2)cc1=O
[1]
  EC50: 5.4 µM

## O=c1cc(CSc2ccc(Cl)c(Cl)c2)[nH][nH]1
[1]
  EC50: 1.89 µM

## Cc1cc(SCc2cc(=O)[nH][nH]2)c(C)cc1Cl
[2]
  CLint scaled: 242 mL/min/kg
[8]
  concentration at 10 min: 360 ng/g
[9]
  concentration at 10 min: 1960 ng/mL
[10]
  Ratio: 0.19
[11]
  Ratio AUC: 1.11
[12]
  Ratio AUC: 2.48
Mus musculus [13]
  Ratio: 0
Mus musculus [14]
  Ratio: 0
Brain
  Activity: 0.399 g
[15]
  Ratio AUC: 0.268
[16]
  Ratio AUC: 0.148
[1]
  EC50: 0.4 µM
[3]
  CLint scaled: 63 mL/min/kg
[4]
  t1/2: 15 min
Plasma (Homo sapiens) [17]
  Ratio AUC: 1.58
Plasma (Homo sapiens) [18]
  Ratio AUC: 0.304
Plasma (Homo sapiens) [19]
  Ratio AUC: 0.637
Plasma (Homo sapiens) [20]
  Ratio AUC: 0.068

## O=c1cc(CSc2ccc(Cl)cc2)[nH]n1-c1ccccc1
[1]
  EC50: 3.46 µM

## Cc1ccc(SCC2=NN(c3ccccc3)C(=O)/C2=C\C2=NCN=C2c2ccccc2)cc1
[1]
  EC50: 10 µM

## Cc1ccc(SCC2=NN(c3ccccc3)C(=O)/C2=C\c2ccc(-c3cccc(C(F)(F)F)c3)o2)cc1
[1]
  EC50: 4.1 µM

## O=c1cc(CSc2nnnn2-c2ccccc2)[nH]n1-c1ccccc1
[1]
  EC50: 6.6 µM

## Cc1cc(SCc2cc(=O)[nH][nH]2)c(Cl)cc1Cl
[21]
  solubility: 56 µM (≈ 16.2 µg/mL)
[1]
  EC50: 0.55 µM
Caco-2 [22]
  Papp: 4.7 ×10⁻⁶ cm/s
Caco-2 [23]
  Papp: 0.46 ×10⁻⁶ cm/s
[24]
  efflux ratio: 0.1
Plasma
  t1/2: 16 min
[25]
  remaining at 1 h: 100%
[26]
  t1/2: 39 min
[4]
  t1/2: 13 min

## O=c1cc(CSc2ccc([N+](=O)[O-])cc2)[nH][nH]1
[1]
  EC50: 2.4 µM

## O=c1cc(CSc2cccc(Cl)c2)[nH][nH]1
[1]
  EC50: 1.11 µM

## O=C1ON=C(CSc2ccccc2)/C1=C/c1ccccc1
[1]
  EC50: 165 µM

## Cc1nnc(SCc2cc(=O)[nH][nH]2)s1
[1]
  EC50: 16 µM

## Cc1nnc(SCc2cc(=O)n(-c3nc4ccccc4s3)[nH]2)s1
[1]
  EC50: 44 µM

## O=c1cc(CSc2ccccc2)[nH][nH]1
[1]
  EC50: 10.1 µM

## O=c1cc(CSc2ccc(Cl)cc2)[nH][nH]1
[1]
  EC50: 1.93 µM

## Cc1ccc(SCc2cc(=O)n(-c3nc(C)cc(C)n3)[nH]2)cc1
[1]
  EC50: 3.5 µM

## O=c1cc(CSc2ccc(-c3ccccc3)cc2)[nH][nH]1
[1]
  EC50: 4.06 µM

## O=C1NN=C(CSc2ccccc2)/C1=C/c1ccccc1
[1]
  EC50: > 32 µM

## O=c1cc(CSc2c(Cl)cccc2Cl)[nH][nH]1
[1]
  EC50: 0.95 µM
